A selection: hits, their analogues and other compounds. The true share with any hit is near 9.6%.
PTEN del growth = growth suppression of PTEN-null HCT116, primary screen, cell-based, CellTiter-Glo | HCT116 PTEN-null viability, 60 h; hits give low values | viability, % at 10 µM | actives 1.2% (n = 140,000);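 active = viability at or below a set limit, 4 SD under the median of all tested compounds, cut at about 3.7% in these data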;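 note: PTEN knockout HCT116 line with beta catenin targeted HCT116 as companion control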
TNAP inh hiacc = human TNAP enzyme inhibitors, primary screen, biochemical, luminescent, high phosphate acceptor level, uHTS | Alkaline phosphatase, tissue-nonspecific isozyme (Homo sapiens), P05186 | purified TNAP, CDP-star luminescence, 1 M DEA | inhibition, % at 20 µM | actives 0.03% (n = 200,000) | AID 1135, 2008;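 active = over 50% inhibition of tissue-nonspecific alkaline phosphatase at 20 µM in the single-dose screen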
Target sequence (P05186 whole entry, looked up): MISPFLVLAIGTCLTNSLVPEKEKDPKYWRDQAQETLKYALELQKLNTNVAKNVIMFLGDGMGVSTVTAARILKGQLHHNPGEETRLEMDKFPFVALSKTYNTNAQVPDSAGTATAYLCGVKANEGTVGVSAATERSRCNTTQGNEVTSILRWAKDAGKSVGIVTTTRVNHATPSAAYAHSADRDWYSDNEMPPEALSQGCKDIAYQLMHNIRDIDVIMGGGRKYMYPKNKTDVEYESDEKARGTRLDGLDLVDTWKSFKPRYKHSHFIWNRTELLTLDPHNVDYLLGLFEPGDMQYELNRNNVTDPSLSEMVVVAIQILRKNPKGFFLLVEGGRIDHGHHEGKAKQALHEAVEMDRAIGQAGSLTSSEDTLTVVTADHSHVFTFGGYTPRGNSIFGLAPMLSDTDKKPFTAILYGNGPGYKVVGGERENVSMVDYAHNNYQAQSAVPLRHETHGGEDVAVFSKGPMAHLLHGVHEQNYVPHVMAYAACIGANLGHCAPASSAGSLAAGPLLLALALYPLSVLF
L major viab = Leishmania major promastigote growth inhibition, primary screen; AID 1063, 2008; actives 9% (n = 200,000); Leishmania major promastigotes, resazurin fluorescence viability; inhibition, % at 10 µM; in the data active = inhibition above about 50%;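 note: promastigotes grown with compound for 44 hours at 28 °C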
TNAP act hiacc = TNAP activators at high phosphate acceptor level, primary screen, biochemical, luminescence, uHTS | Alkaline phosphatase, tissue-nonspecific isozyme (Homo sapiens), P05186 | purified TNAP, CDP-star luminescence, 1 M DEA, 30 min; hits give high values; 0 = EDTA background, 1 = DMSO-only activity | activation factor at 20 µM | 200,000 tested, under 10 active | AID 1136, 2008;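 active = activation factor at least 2 at 20 µM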
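Measured by: Luminescent substrate turnover signal | Test system: Human TNAP | Input: TNAP 1/800 final | Dosing: 20 µM single point | Schedule: 30 min, room temperature | Controls: EDTA wells as negative control, DMSO wells as positive control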
HCT116 bCat-KO = primary screen for growth suppressors in beta-catenin knockout HCT116 cells (colon tumor, human); HCT116 beta-catenin knockout viability, CellTiter-Glo, 60 h; hits give low values; viability, % at 10 µM; actives 1.5% (n = 140,000); AID 818, 2007;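 active = viability at or under a set limit, the compound median less 4 SD, cut at about 6% in these data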
TNAP inh noacc = human TNAP enzyme inhibitors, primary screen, biochemical, luminescent, no phosphate acceptor, uHTS; purified TNAP, CDP-star luminescence, 30 min; inhibition, % at 20 µM; actives 0.26% (n = 200,000); AID 1012, 2008;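 active = tissue-nonspecific alkaline phosphatase inhibition above about 50% at 20 µM in the single-dose screen, limit read from the data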
Large screens that a line does not name were inactive.

COc1ccc2cc(CN(C(=O)Nc3ccccc3OC)C3CCCC3)c(=O)[nH]c2c1	L major viab 53
CN(C)CCOC(c1ccc(Cl)cc1)c1ccccn1 (stereo unspecified)	none (no result: PTEN del growth, HCT116 bCat-KO)
CCN(CC#CCC(O)(c1ccccc1)c1ccccc1)C(C)C	L major viab 87
Cc1cc(C)c2nc(/N=C(\N)NC(=O)Nc3ccccc3)nc(C)c2c1	L major viab 100
Cc1ccc(C)c(N2CCN(C(=O)Nc3ccc4c(c3)N(C)C(=O)CS4)CC2)c1	L major viab 50 (no result: PTEN del growth, HCT116 bCat-KO)
Brc1ccc2ncnc(NCc3ccco3)c2c1	L major viab 55.0
O=c1c2ccccc2nnn1Cc1ccc2ccccc2c1	none (no result: PTEN del growth, HCT116 bCat-KO)
O=C(CN1CCN(c2ccc(Cl)cc2)CC1)c1ccc2c(c1)OCO2	none
S=C(NCC1CCCO1)N1CCN(c2nc(-c3ccc(Cl)cc3)cs2)CC1 (stereo unspecified)	none (no result: PTEN del growth, HCT116 bCat-KO)
Cc1ccc(OCCNC(=O)C2CCCCC2)cc1	none (no result: PTEN del growth, HCT116 bCat-KO)
CC(=O)c1ccc2noc(-c3cccc(C)c3)c2c1	none (no result: PTEN del growth, HCT116 bCat-KO)
Cc1cc2cc(CNC(=O)c3ccc(C)c([N+](=O)[O-])c3)ccc2[nH]1	none
CCn1cc(C(=O)OCC(=O)NCc2ccccc2Cl)c(=O)c2ccc(C)nc21	none (no result: PTEN del growth, HCT116 bCat-KO)
NC(=S)Nc1cc2ccccc2c2ccccc12	none
Cc1cc(C)c(C)c(S(=O)(=O)N2CCN(c3ccc(O)cc3)CC2)c1C	L major viab 55 (no result: PTEN del growth, HCT116 bCat-KO)
Cc1nn(-c2ccc([N+](=O)[O-])cc2)c2c1C(c1cccc(Br)c1)N1C(=N2)C(=O)Nc2ccccc21 (stereo unspecified)	L major viab 77
O=C(/C=C/c1cccc(Cl)c1)c1nc2ccccc2[nH]1	PTEN del growth 1.0, L major viab 100.3, HCT116 bCat-KO 0.7
N=c1n(CCN2CCOCC2)c2ccccc2n1Cc1ccccc1Br	L major viab 95
N=c1sccn1CC(=O)Nc1cc(Cl)ccc1Oc1ccccc1	L major viab 100.4
Cc1cccc(-n2nc([N+](=O)[O-])c(=NCc3cccnc3)n2O)c1	L major viab 82.0
CN(Cc1ccccc1)S(=O)(=O)c1cccc(C(=O)O)c1	none (no result: PTEN del growth, HCT116 bCat-KO)
CC1(C)Cc2c(C#N)c(N3CCN(C(=O)c4ccccc4)CC3)nc(Cc3ccccc3)c2CO1	L major viab 71.2
CCn1cc(S(=O)(=O)c2ccc(C)cc2)[nH]c1=O	none (no result: PTEN del growth, HCT116 bCat-KO)
CCOC(=O)c1c(C)[nH]c(C(=O)OCC(=O)Nc2cc(C)ccc2OC)c1C	HCT116 bCat-KO 2.2
COC(=O)C1=C(C)N(Cc2ccco2)C(=O)N[C@H]1c1ccc(Br)cc1	none
COc1ccc(-c2nc(SCC(=O)Nc3cc(C)on3)n[nH]2)cc1	TNAP inh noacc 70
O=C(Nc1cnn(Cc2ccc(Cl)cc2)c1)c1ccc([N+](=O)[O-])cc1	none
CCN(CC)c1ccc(NS(=O)(=O)c2ccc(OC)cc2)cc1	none (no result: PTEN del growth, HCT116 bCat-KO)
Fc1cc(F)cc(NC(=S)NCCCN2CCOCC2)c1	L major viab 54 (no result: PTEN del growth, HCT116 bCat-KO)
COc1ccc(S(=O)(=O)N(C)c2ccc(C(=O)NC3CCCC3)cc2)cc1	none (no result: PTEN del growth, HCT116 bCat-KO)
COc1ccc(CCNC(=O)c2cccs2)cc1OC	none (no result: PTEN del growth, HCT116 bCat-KO)
Cc1ccc(C(=S)N2CCN(Cc3ccccc3)CC2)s1	none (no result: PTEN del growth, HCT116 bCat-KO)
CCOc1cc(/C=C2\C(=O)N(c3nc(-c4ccc(Br)cc4)cs3)N=C2c2ccccc2)ccc1O	L major viab 100
N#C/C(=N\Nc1cccc2ccccc12)c1nnc2n1CCCCC2	none
CCOc1ccc(N2C(=O)C(CC(=O)Nc3ccc(F)cc3)N(Cc3ccccn3)C2=S)cc1 (stereo unspecified)	L major viab 68 (no result: PTEN del growth, HCT116 bCat-KO)
Cc1cc(Br)ccc1S(=O)(=O)n1ccnc1C	L major viab 84 (no result: PTEN del growth, HCT116 bCat-KO)
COc1cccc(NC(=S)NCc2ccncc2)c1	L major viab 68.2
CC(C(=O)NC(C)(C)C)N(Cc1cccs1)C(=O)CCN1CCc2ccccc21 (stereo unspecified)	none (no result: PTEN del growth, HCT116 bCat-KO)
CCCCNCC1C(Oc2ccc(Cl)cc2)C(=O)N1c1ccccc1C (stereo unspecified)	none (no result: PTEN del growth, HCT116 bCat-KO)
COC(=O)C1=C(C)N(Cc2ccc3c(c2)OCO3)C(=O)C1	none (no result: PTEN del growth, HCT116 bCat-KO)
CCCCn1c(=N)n(CC(=O)c2ccc([N+](=O)[O-])cc2)c2ccccc21	L major viab 81 (no result: PTEN del growth, HCT116 bCat-KO)
Cc1cc(N=Cc2c(O)n(-c3cccc(Cl)c3)c(=O)c3ccccc23)no1	none
Cc1ccc(S(=O)(=O)N(Cc2ccc(Cl)cc2)c2ccccc2C(=O)NCc2ccco2)cc1	L major viab 58.1
O=c1cc(CN2CCN(C/C=C/c3ccccc3)CC2)c2cc(O)c(-c3ccccc3)cc2o1	L major viab 80
CCc1ccccc1NC(=O)/C(C#N)=C/c1ccc(Sc2ccccc2)o1	L major viab 92.9
CCOC(=O)N1CCN(CC(O)COc2ccc(C)cc2C(C)(C)C)CC1 (stereo unspecified)	L major viab 98
COc1ccc(CNCC(O)(c2ccc(Cl)cc2)c2ccc(Cl)cc2)cc1OC	none
CCn1nc(C)c(CN2CCc3c([nH]c4ccccc34)C2c2ccc(F)c(OC)c2)c1C (stereo unspecified)	L major viab 74.2 (no result: PTEN del growth, HCT116 bCat-KO)
CC1CC(OCC(O)C[N+]2(C)CCOCC2)CC(C)(C)C1 (stereo unspecified)	none (no result: PTEN del growth, HCT116 bCat-KO)
CC(/C=N/NC(=O)c1cc(-c2ccc(Cl)cc2)nc2ccccc12)=C\c1ccco1	L major viab 62
Cc1cc(/C=C2\SC(=Nc3ccc(F)cc3)NC2=O)c(C)n1-c1ccc(S(N)(=O)=O)cc1	PTEN del growth 2.8, L major viab 57
Cc1ccc(C2=NC(=O)/C(=C/c3cc(O)c(O)c(Br)c3)S2)cc1	none (no result: PTEN del growth, HCT116 bCat-KO)
Cc1nc2c(N=Nc3ccccc3F)c(N)nn2c(N)c1C#N	none (no result: PTEN del growth, HCT116 bCat-KO)
CCCCCCCCCCCCCCCC[n+]1cccc2ccccc21	PTEN del growth 1.7, L major viab 100, HCT116 bCat-KO 1.4
Cn1c(N)c(C(=O)COC(=O)CSc2cccc3cccc(Cl)c23)c(=O)n(C)c1=O	none (no result: PTEN del growth, HCT116 bCat-KO)
Cc1ccc(C)c2[nH]c(=O)c(CN(Cc3nnnn3C3CCCCC3)CC3CCCO3)cc12 (stereo unspecified)	L major viab 100
COC(=O)c1cc(OC)c(OC)cc1NC(=S)N1CCCCC1	L major viab 89
CC(C)N(C(=O)CSc1nnnn1-c1ccc2c(c1)OCO2)C(C)C	none (no result: PTEN del growth, HCT116 bCat-KO)
CSc1ccc(/C=N/N2CCN(C)CC2)cc1	none (no result: PTEN del growth, HCT116 bCat-KO)
CNC(=O)COC(=O)c1ccc(Cl)c(S(=O)(=O)N2CCCC2)c1	none (no result: PTEN del growth, HCT116 bCat-KO)
O=C1Nc2ccc(Br)cc2C1(O)Cc1ccccn1 (stereo unspecified)	none
S=C(Nc1ccc(Cl)c(Cl)c1)N1CCOCC1	none
CC(C)(C)C1CCC(OCC(O)CN2CCCC2)CC1 (stereo unspecified)	L major viab 100 (no result: PTEN del growth, HCT116 bCat-KO)
